Assay results of several laboratories.
Protocols differ between the studies behind these lines.
Target: Phosphatidylinositol 4-phosphate 3-kinase C2 domain-containing subunit beta (PIK3C2B, Homo sapiens, UniProt O00750)

SMILES | observed | method | tested at | remaining binding
COc1cnc(Nc2cccc(S(N)(=O)=O)c2)nc1N1CCN(c2ccccc2)CC1 | binding | competition with immobilised ligand | 1 µM | 100%
FC(F)(F)Oc1cccc(-c2cnc3ccc(-c4ccncc4)nn23)c1 | cell-free assay | competition with immobilised ligand | 5 µM | 54%
C[C@@H]1CN(c2cc(-c3nn(C)c4ccc(OC5(C)CC5)cc34)ncn2)C[C@H](C)O1 | cell-free assay | competition with immobilised ligand | 1 µM | 70%
Cc1cnn2ncc(-c3ccnc(N(C)C)n3)c2c1 | binding |  | 1 µM | 100%
CNC(=O)[C@@H]1CC[C@@H](n2c(-c3ccc4cnccc4c3)nc3ccc(C(=O)NCc4cccc(C(N)=O)c4)cc32)C1 | binding | competition with immobilised ligand | 1 µM | 100%
CC1=C(C#N)C(c2ccc3c(c2)c(NC(=O)c2ccccc2C)nn3C)C(C#N)=C(C)N1 | cell-free assay | competition with immobilised ligand | 1 µM | 76%
N#Cc1ccccc1CSc1nnc2c(n1)[nH]c1ccccc12 | binding | competition with immobilised ligand | 10 µM | 95%
CC(C)(C)c1ccc(-c2nc(CBr)nn2-c2cccc(O)c2)cc1 | cell-free assay | competition with immobilised ligand | 10 µM | 60%
C[C@@H](c1cccc(C#N)c1)n1cc(Cl)cc(C(N)=O)c1=N | cell-free assay | competition with immobilised ligand | 1 µM | 96%
O=C(c1ccc(Nc2ncc(Cl)c(-c3cc4ccccc4s3)n2)cc1)N1CCC(N2CCCC2)CC1 | binding | competition with immobilised ligand | 1 µM | 100%
COc1ccc2c(O[C@@H]3C[C@H]4C(=O)N[C@]5(C(=O)O)CC5/C=C\CCCCC[C@H](NC(=O)OC5CCCC5)C(=O)N4C3)cc(-c3csc(NC(=O)C(C)C)n3)nc2c1C (stereo partly drawn) | cell-free assay | competition with immobilised ligand | 1 µM | 82%
N[C@@H]1CCN(c2nccc(-c3cnn4ncccc34)n2)C1 | binding |  | 1 µM | 100%
O=C(Nc1c[nH]nc1C(=O)NC1CCNCC1)c1cc(F)cc(F)c1 | binding | competition with immobilised ligand | 1 µM | 100%
CN(c1nccc(-c2cnn3ncccc23)n1)C1CC1 | binding |  | 1 µM | 100%
Cc1nc(NC(=O)N2CCC[C@H]2C(N)=O)sc1-c1ccnc(C(C)(C)C(F)(F)F)c1 | binding | competition with immobilised ligand | 10 µM | 4%
Cc1cnc(Nc2ccc(C(=O)N3CCC(N4CCCC4)CC3)cc2)nc1-c1cc2ccccc2s1 | binding | competition with immobilised ligand | 1 µM | 99%
F[C@@H]1CCN(c2nccc(-c3cnn4ncccc34)n2)C1 | binding |  | 1 µM | 85%
COc1ncc2cc3ccccc3nc2c1C#N | cell-free assay | competition with immobilised ligand | 5 µM | 100%
O=C(Nc1cnc(Oc2ccc(F)cc2)nc1)N1CCc2ncccc2[C@@H]1c1ccc(F)cc1 | cell-free assay | competition with immobilised ligand | 1 µM | 95%
O=C(NCCCN1CCOCC1)c1ccc(Nc2ncc(Cl)c(-c3ccc(Cl)s3)n2)cc1 | binding | competition with immobilised ligand | 1 µM | 100%
CN(CCCC(F)(F)F)c1nccc(-c2cnn3ncccc23)n1 | binding |  | 1 µM | 100%
C[C@H](c1ccnc(Nc2nc3ccc(-c4cc(N(C)C)ncn4)cc3[nH]2)c1)N1CCN(C(=O)CC(F)(F)F)CC1 | cell-free assay | competition with immobilised ligand | 0.1 µM | 97%
CN(C)c1nccc(-c2cnn3ncccc23)n1 | binding |  | 1 µM | 100%
O=C(N[C@H]1CCCCC/C=C\C2C[C@@]2(C(=O)O)NC(=O)[C@@H]2C[C@@H](Oc3ccncc3)CN2C1=O)OC1CCCC1 (stereo partly drawn) | binding | competition with immobilised ligand | 1 µM | 84%
